Results gathered from unrelated publications.
Compare with care: the assays were run in different laboratories.
Target: Mitogen-activated protein kinase 14 (MAPK14, Homo sapiens, UniProt Q16539)

| Compound | observed | method | concentration | remaining binding [%] |
| --- | --- | --- | --- | --- |
| COc1cnc(Nc2cccc(S(N)(=O)=O)c2)nc1N1CCN(c2ccccc2)C(=O)C1 | binding | competition with immobilised ligand | 1 µM | 100 |
| COc1ccc2cc(OCC3(C(=O)O)CN(C(=O)c4ccc(F)cc4)C3)ccc2c1 | cell-free assay | competition with immobilised ligand | 1 µM | 100 |
| C[C@H]1CCN(c2nccc(-c3cnn4ncccc34)n2)C1 | binding |  | 1 µM | 100 |
| CC(=O)Nc1c(C(C)=O)c(=O)n(C)c2nc(-c3ccc(Cl)cc3Cl)c(-c3ccc(Cl)cc3)cc12 | cell-free assay | competition with immobilised ligand | 1 µM | 100 |
| O=C(NCCCN1CCOCC1)c1ccc(Nc2ncc(Cl)c(-c3ccc(Cl)s3)n2)cc1 | binding | competition with immobilised ligand | 1 µM | 100 |
| COC(=O)Nc1nc2ccc(C(=O)c3ccccc3)cc2[nH]1 | cell-free assay | competition with immobilised ligand | 10 µM | 17 |
| C[C@@H]1CN(c2ccc3ncc(-c4ccc5[nH]nc(C6CC6)c5c4)n3n2)C[C@H](C)O1 | binding | competition with immobilised ligand | 50 nM | 100 |
| N[C@@H]1CCN(c2nccc(-c3cnn4ncccc34)n2)C1 | binding |  | 1 µM | 100 |
| O=C(c1ccc(Nc2nccc(-c3cc4ccccc4s3)n2)cc1)N1CCC(N2CCCC2)CC1 | binding | competition with immobilised ligand | 1 µM | 100 |
| Nc1ncc2c(n1)-c1c([nH]c3ccc(C#CC4CC4)cc13)CCCC2 | binding | competition with immobilised ligand | 1 µM | 98 |
| CN(C)c1ncc(F)c(-c2cnn3ncccc23)n1 | binding |  | 1 µM | 100 |
| CNCc1ccccc1-c1csc([C@H](C)Nc2nc(C)nc3cc(OC)c(OC)cc23)c1 | cell-free assay | competition with immobilised ligand | 1 µM | 100 |
| CN(CCCC(F)(F)F)c1nccc(-c2cnn3ncccc23)n1 | binding |  | 1 µM | 100 |
| O=C(c1ccc(Nc2ncc(Cl)c(-c3ccc(Cl)s3)n2)cc1)N1CCC(N2CCCC2)CC1 | binding | competition with immobilised ligand | 1 µM | 91 |
| O=C(Nc1ccc(Oc2ccc(F)cc2)cc1)N1CCc2ncccc2[C@H]1c1ccc(F)cc1 | cell-free assay | competition with immobilised ligand | 1 µM | 100 |
| CCN1CCN(Cc2ccc(C(=O)Nc3ccc(C)c(Oc4ccc5c(c4)CC(=O)N5)c3)cc2C(F)(F)F)CC1 | binding | competition with immobilised ligand | 1 µM | 18 |
| CNC(=O)c1ccc(Nc2ncc(C(F)(F)F)c(NCc3nccnc3N(C)S(C)(=O)=O)n2)cc1 | cell-free assay | competition with immobilised ligand | 0.1 µM | 100 |
| O=C(Nc1c[nH]nc1C(=O)NC1CCNCC1)c1cc(F)cc(F)c1 | binding | competition with immobilised ligand | 1 µM | 100 |
| O=C(O)[C@H]1[C@H](Cn2nnc3ccccc3c2=O)CC[C@@H]1C(=O)c1ccc(OCCC2CCOCC2)cc1 | cell-free assay | competition with immobilised ligand | 1 µM | 85 |
| CN(C)c1nccc(-c2cnc3ncccn23)n1 | binding |  | 1 µM | 100 |
| O=C(N1CCS(=O)(=O)CC1)N1C[C@H](c2ccc(OC(F)(F)F)cc2)C[C@H](c2nc(C3CC3)no2)C1 | cell-free assay | competition with immobilised ligand | 1 µM | 100 |
| Cc1cnn2ncc(-c3ccnc(N(C)C)n3)c2c1 | binding |  | 1 µM | 100 |
| Nc1cnc(N2CCc3cc(S(=O)(=O)Nc4c(F)cc(Cl)cc4F)cc(N4CCCC4=O)c32)nc1 | cell-free assay | competition with immobilised ligand | 1 µM | 100 |
| COc1ccnn2ncc(-c3ccnc(N(C)C)n3)c12 | binding |  | 1 µM | 87 |
| COc1ncc2cc3ccccc3nc2c1C#N | cell-free assay | competition with immobilised ligand | 5 µM | 100 |
